Screens: PubChem, Johns Hopkins Ion Channel Center
Shown are actives, neighbours in structure and some others; about 3.1% of the full set was active somewhere.
KCNQ1 inh: human KCNQ1 channel inhibition. AID 2642. CHO-K1 KCNQ1, FluxOR thallium flux fluorescence; active compounds read high. actives 1.3% (n = 310,000). B-score at 10 µM;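 active = compounds whose thallium flux B-score, printed positive for inhibition, exceeds three library SD while starting fluorescence stays within three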;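 also: channel opened by potassium depolarization with thallium stimulus after 20 min compound exposure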
KCNQ1 pot: potentiators or activators of human KCNQ1 potassium channel. P51787. CHO-K1 KCNQ1, thallium flux FluxOR fluorescence; active compounds read high. B-score at 10 µM. actives 0.35% (n = 310,000). AID 2648;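 active = fluorescence ratio B-score, a plate-corrected score, at least three library SD, with initial intensity B-score within 5 SD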
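assay system = CHO-K1 cells stably expressing KCNQ1 | medium = assay buffer, equal DMSO in all wells | timing = 37 °C overnight plating, 90-min dark dye load, 20-min compound pretreatment | measured by = kinetic FluxOR thallium fluorescence, 10-s 1-Hz baseline, 110-s post-stimulus read | measure = fluorescence change relative to baseline, converted to B score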
KCNK9 inh: inhibitors of human KCNK9 two-pore domain potassium channel; actives 1.2% (n = 310,000); HEK293 KCNK9, FluxOR thallium flux fluorescence; active compounds read low; AID 488922; B-score at 10 µM; Q9NPC2;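 active = ratio B-score over 3 SD below the library mean, with starting fluorescence within 5 SD of its mean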;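 also: negative B-score means less thallium flux so channel inhibition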
Target sequence (Q9NPC2 whole entry, looked up, the tested form may be a part): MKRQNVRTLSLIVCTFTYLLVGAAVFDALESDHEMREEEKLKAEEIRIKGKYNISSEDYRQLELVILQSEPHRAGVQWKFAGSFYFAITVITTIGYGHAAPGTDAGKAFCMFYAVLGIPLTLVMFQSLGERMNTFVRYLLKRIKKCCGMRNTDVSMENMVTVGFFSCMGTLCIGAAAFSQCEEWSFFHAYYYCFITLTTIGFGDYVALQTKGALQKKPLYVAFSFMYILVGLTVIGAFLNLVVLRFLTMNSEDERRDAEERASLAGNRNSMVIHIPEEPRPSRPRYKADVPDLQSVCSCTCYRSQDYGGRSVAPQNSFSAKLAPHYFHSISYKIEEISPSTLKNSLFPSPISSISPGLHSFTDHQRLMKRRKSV
hERG rescue: compounds protecting human hERG from proarrhythmic drug block; actives 0.51% (n = 310,000); CHO-hERG, FluxOR thallium flux, dofetilide IC70 present; activation (rescue from dofetilide block), less the hit threshold, % at 10 µM;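 active = activation above the mean of controls blocked by dofetilide plus 5 SD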;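 also: thallium influx through hERG after potassium depolarization seen as dye fluorescence rise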
KCNK3 block: human KCNK3 channel inhibition, primary screen; CHO-KCNK3 thallium flux, FluxOR fluorescence; active compounds read low; B-score at 10 µM; actives 0.84% (n = 340,000); AID 602410;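 active = B-score under library mean minus 4 SD, starting fluorescence ratio at most library mean plus 5 SD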;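 also: more negative B-score means stronger inhibition of thallium flux through KCNK3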
An asterisk follows results filed as active; i = inactive; x = not tested or not shown.

SMILES	KCNQ1 inh	KCNQ1 pot	KCNK9 inh	hERG rescue	KCNK3 block
CN(C)C(CNC(=O)c1cccc(C(F)(F)F)c1)c1ccco1 (stereo not drawn)	i	i	i	-4	i
COc1ccc(Cl)cc1NC(=O)C(C)N(C)Cc1ccc(C(F)(F)F)cc1 (stereo not drawn)	i	i	-7.4*	-17	i
O=C(NC(=S)NCc1ccccc1)c1cccs1	i	16*	i	16*	i
OC1(c2ccc(Cl)cc2)CN(c2ccccc2)C2=[N+]1CCS2 (stereo not drawn)	6*	i	i	-14	i
Cc1noc(C)c1CSc1nc2[nH]ncc2c(=O)n1-c1ccccc1	i	i	i	-7	i
O=C1C=C(NNC(=O)c2ccccc2Br)CCC1	i	i	i	-6	i
CCOC(=O)CSc1nc2ccccc2c(=O)n1CC1COc2ccccc2O1 (stereo not drawn)	i	i	i	-12	i
Cc1nn(C)cc1CNCc1c(C(=O)N2CCCCC2)nc2c(C)cccn12	i	i	i	-15	i
Cc1ccc(NC(=O)c2ccccc2NS(=O)(=O)c2ccc(Cl)s2)cc1S(=O)(=O)N1CCOCC1	6*	i	i	-22	i
CC(NCCN(C)C)C(=O)C12CC3CC(CC(C3)C1)C2 (stereo not drawn)	i	i	i	-12	i
COc1ccc(-c2nc3ccc(N4CCCC4)cc3c(=O)[nH]2)cc1OC	i	i	i	-6	i
CC(=O)Nc1ccc(OCC(O)Cn2nc(C)nc2C)cc1 (stereo not drawn)	i	i	i	5.5*	i
COC(=O)c1cc(NC(=O)N2c3ccccc3Sc3ccccc32)cc(C(=O)OC)c1	i	i	-6.8*	-4	-9.9*
Cc1ccc(C2(c3ccc(C)cc3)CC2C(=O)Nc2ccc([N+](=O)[O-])cc2O)cc1 (stereo not drawn)	11*	i	i	-11	i
Cc1ccc(C(C)NC(=O)c2cccs2)cc1C (stereo not drawn)	i	i	i	5.2*	i
CCN(CC)c1ncnc2scc(C3COc4ccccc4O3)c12 (stereo not drawn)	i	i	-7.6*	-10	i
Cn1c(=O)c2c([nH]c(=S)n2CCCc2ccccc2)n(C)c1=O	i	i	i	-4	i
NC(=O)CNc1n[nH]c(=S)[nH]c1=O	i	i	i	-9	i
O=C(/C=C/c1ccc(Br)o1)Nc1nnc(C2CC2)s1	i	i	i	-4	x
COc1ccccc1NS(=O)(=O)c1cccc(NC(=O)CCNC(=O)c2ccccc2OC)c1	x	x	x	x	i
Cc1cccc(Nc2nc(N)c([N+](=O)[O-])c(NCc3ccccc3)n2)c1	7*	i	i	-8	i
CCC(=O)Oc1ccc(C/C(=N\O)c2ccc(O)cc2O)o1	7*	i	i	-6	i
O=C(Cn1cnc([N+](=O)[O-])n1)c1ccccc1	i	i	i	-1	i
Cc1cc(C(=O)CSc2nn3c(=O)c(C(C)(C)C)nnc3s2)c(C)n1C	i	i	i	-10	i
O=C1C(Cc2ccccc2)Nc2ncnc(N3CCN(c4ccccc4)CC3)c2N1Cc1ccc(Cl)cc1 (stereo not drawn)	i	i	i	-15	i
SMILES	KCNQ1 inh	KCNQ1 pot	KCNK9 inh	hERG rescue	KCNK3 block
O=C(Cn1nc([N+](=O)[O-])nc1Br)NC(c1ccccc1)c1ccccc1	i	i	i	-3	i
Cc1ccc(NC2CCCN(C(=O)c3cccnc3)C2)cc1C (stereo not drawn)	i	i	i	1	i
CC1(C(=O)O)CCC(C(=O)NC2CCCCC2)C1(C)C (stereo not drawn)	i	i	-7.6*	1	i
CC(C)(C)n1nnnc1C(c1cc2cc3c(cc2[nH]c1=O)OCCO3)N1CCSCC1 (stereo not drawn)	i	22*	i	9.2*	i
Cc1ccc([N+](=O)[O-])cc1N=Nc1c(C)[nH]n(C(N)=S)c1=O	i	i	i	-4	i
O=C(NC1CCCC1)C(c1ccc(F)cc1)N(Cc1ccc(F)cc1)C(=O)CCl (stereo not drawn)	i	i	i	-15	i
CN[C@@H](C)C(=O)NC[C@H]1O[C@@H](n2cnc3c(N)ncnc32)[C@H](O)[C@@H]1O	x	x	x	x	i
O=C(c1ccco1)N1CCCC(c2nc3c(nnn3Cc3ccccc3)c(=O)[nH]2)C1 (stereo not drawn)	i	i	i	-6	i
CN(C)S(=O)(=O)N(Cc1ccc(Br)cc1)c1ccccc1	i	i	-7.4*	-8	i
CCn1nnc2cc(C(=O)Nc3cc(Cl)ccc3C)ccc21	x	x	x	x	i
CC(C)CC(NC(=O)C(COCc1ccccc1)NC(=O)OC(C)(C)C)C(=O)NN (stereo not drawn)	i	i	i	-1	i
O=C1CCC(c2ccc(-n3ccnc3)cc2)=NN1	i	33*	i	-6	i
COC(=O)c1cccc(-c2ccc(/C=N/N3C(=O)C4C5C=CC(C6CC56)C4C3=O)o2)c1 (stereo not drawn)	7*	i	i	-12	i
CC(=O)Oc1ccc(C(=O)Nc2cccc(C(=O)c3ccc(C)c(C)c3)c2)cc1	6*	i	i	-7	i
N=c1oc2ccc(Br)cc2cc1C(=O)NCc1ccccc1	i	i	i	-7	i
Cc1cc(O)c(C(C)C)cc1NC(=O)Nc1ccc([N+](=O)[O-])cc1	x	x	x	x	-10*
Cc1ncc(CO)c(/C=N/NC(=S)Nc2ccc(Cl)c(Cl)c2)c1O	11*	i	i	-28	i
COc1cccc(CNC(=O)C2CCN(c3nnc(N4CCCC4=O)s3)CC2)c1	i	i	i	-9	i
COc1ccccc1NC(=O)c1ccc(NC(=O)c2ccco2)cc1	i	i	i	-4	i
NC(=O)COC(=O)c1c2c(nc3ccccc13)CCCCC2	i	i	i	-4	i
COc1cccc(-c2cc(C(=O)N3CCc4ccccc4C3)[nH]n2)c1	i	i	i	-9	i
O=C(CSc1n[nH]c(-c2ccc(S(=O)(=O)N3CCCCC3)cc2)n1)Nc1nccs1	i	i	i	6.5*	i
O=C(CCNC(=O)c1ccc([N+](=O)[O-])cc1)Nc1ccc(F)cc1F	i	i	i	-7	i
NC(=O)c1ccccc1NC(=O)/C=C/C(=O)O	i	i	i	15*	i
CCCn1c2c(c(=N)c3c1CCC3)CCC2	i	i	i	-6	i
